≈ marks a conversion by molar mass, not a printed value.
Assays:
Type in all cases: functional
Candida albicans [1] = assay: Antifungal activity against Candida albicans ATCC 90028 after 48 hrs by CLSI broth microdilution method; conditions: ATCC 90028, 48 h
In short: (§1)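 Yeast CLSI broth microdilution (M27-A3). Compounds dissolved in DMSO at 100× the top test concentration, then diluted as serial two-fold dilutions in RPMI 1640 to final 0.125–64. Inoculum was 1.0–1.5 × 10^3 cells mL−1, incubated at 35 °C and read for growth at 48 h. MIC is the lowest concentration giving ≥50% growth inhibition versus growth control. Reported as the median of five replicates and as the geometric mean.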

Candida albicans [2] = assay: Antifungal activity against Candida albicans ATCC 20891 after 48 hrs by CLSI broth microdilution method; conditions: ATCC 20891, 48 h; in short: as §1
Candida albicans [3] = assay: Antifungal activity against Candida albicans PMC 1011 after 48 hrs by CLSI broth microdilution method; conditions: PMC 1011, 48 h; in short: as §1
Pichia kudriavzevii [4] = assay: Antifungal activity against Candida krusei DSM 6128 after 48 hrs by CLSI broth microdilution method; conditions: DSM 6128, 48 h; in short: as §1
Pichia kudriavzevii [5] = assay: Antifungal activity against Candida krusei PMC 0613 after 48 hrs by CLSI broth microdilution method; conditions: PMC 0613, 48 h; in short: as §1
Candida tropicalis [6] = assay: Antifungal activity against Candida tropicalis PMC 0910 after 48 hrs by CLSI broth microdilution method; conditions: PMC 0910, 48 h; in short: as §1
Candida tropicalis [7] = assay: Antifungal activity against Candida tropicalis DSM 11953 after 48 hrs by CLSI broth microdilution method; conditions: DSM 11953, 48 h; in short: as §1
Candida parapsilosis [8] = assay: Antifungal activity against Candida parapsilosis DSM 11224 after 48 hrs by CLSI broth microdilution method; conditions: Lodderomyces parapsilosis, DSM 11224, 48 h; in short: as §1
Candida parapsilosis [9] = assay: Antifungal activity against Candida parapsilosis ATCC 22019 after 48 hrs by CLSI broth microdilution method; conditions: Lodderomyces parapsilosis, ATCC 22019, 48 h; in short: as §1
Nakaseomyces glabratus [10] = assay: Antifungal activity against Candida glabrata PMC 0805 after 48 hrs by CLSI broth microdilution method; conditions: PMC 0805, 48 h; in short: as §1
Nakaseomyces glabratus [11] = assay: Antifungal activity against Candida glabrata PMC 0807 after 48 hrs by CLSI broth microdilution method; conditions: PMC 0807, 48 h; in short: as §1
Cryptococcus neoformans [12] = assay: Antifungal activity against Cryptococcus neoformans PMC 2123 after 72 hrs by CLSI broth microdilution method; conditions: PMC 2123, 72 h
In short: (§2)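 Cryptococcus neoformans tested by CLSI broth microdilution in RPMI 1640, with serial two-fold dilutions from DMSO stocks at 100× the top concentration, final 0.125–64. Inoculum was 1.0–1.5 × 10^3 cells mL−1 at 35 °C, with growth read at 72 h. MIC is the lowest concentration with ≥50% growth inhibition versus control. Median of five replicates, plus geometric mean.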

Cryptococcus neoformans [13] = assay: Antifungal activity against Cryptococcus neoformans PMC 2136 after 72 hrs by CLSI broth microdilution method; conditions: PMC 2136, 72 h; in short: as §2
Cryptococcus neoformans [14] = assay: Antifungal activity against Cryptococcus neoformans PMC 2115 after 72 hrs by CLSI broth microdilution method; conditions: PMC 2115, 72 h; in short: as §2
Cryptococcus neoformans [15] = assay: Antifungal activity against Cryptococcus neoformans PMC 2103 after 72 hrs by CLSI broth microdilution method; conditions: PMC 2103, 72 h; in short: as §2
Cryptococcus neoformans [16] = assay: Antifungal activity against Cryptococcus neoformans PMC 2107 after 72 hrs by CLSI broth microdilution method; conditions: PMC 2107, 72 h; in short: as §2
Cryptococcus neoformans [17] = assay: Antifungal activity against Cryptococcus neoformans PMC 2102 after 72 hrs by CLSI broth microdilution method; conditions: PMC 2102, 72 h; in short: as §2
Cryptococcus neoformans [18] = assay: Antifungal activity against Cryptococcus neoformans DSM 11959 after 72 hrs by CLSI broth microdilution method; conditions: DSM 11959, 72 h; in short: as §2
Cryptococcus neoformans [19] = assay: Antifungal activity against Cryptococcus neoformans PMC 2111 after 72 hrs by CLSI broth microdilution method; conditions: PMC 2111, 72 h; in short: as §2
[20] = test system: Trichophyton mentagrophytes; assay: Antifungal activity against Trichophyton mentagrophytes DSM 4870 after 72 hrs by CLSI broth microdilution method; conditions: DSM 4870, 72 h
In short: (§3)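 Dermatophytes tested by CLSI broth microdilution for filamentous fungi (M38-A2). Serial two-fold dilutions of DMSO-dissolved compound in RPMI 1640, final 0.125–64. Inoculum was 0.4–5 × 10^4 CFU mL−1, incubated at 35 °C and read at 72 h. MIC80 is the lowest concentration giving ≥80% growth inhibition versus growth control. Median of five replicates, plus geometric mean.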

[21] = test system: Trichophyton mentagrophytes; assay: Antifungal activity against Trichophyton mentagrophytes PMC 6515 after 72 hrs by CLSI broth microdilution method; conditions: PMC 6515, 72 h; in short: as §3
[22] = test system: Trichophyton mentagrophytes; assay: Antifungal activity against Trichophyton mentagrophytes PMC 6531 after 72 hrs by CLSI broth microdilution method; conditions: PMC 6531, 72 h; in short: as §3
[23] = test system: Trichophyton mentagrophytes; assay: Antifungal activity against Trichophyton mentagrophytes PMC 6509 after 72 hrs by CLSI broth microdilution method; conditions: PMC 6509, 72 h; in short: as §3
[24] = test system: Trichophyton mentagrophytes; assay: Antifungal activity against Trichophyton mentagrophytes PMC 6503 after 72 hrs by CLSI broth microdilution method; conditions: PMC 6503, 72 h; in short: as §3
[25] = test system: Trichophyton mentagrophytes; assay: Antifungal activity against Trichophyton mentagrophytes PMC 6552 after 72 hrs by CLSI broth microdilution method; conditions: PMC 6552, 72 h; in short: as §3
Nannizzia gypsea [26] = assay: Antifungal activity against Microsporum gypseum PMC 7303 after 72 hrs by CLSI broth microdilution method; conditions: PMC 7303, 72 h; in short: as §3
Nannizzia gypsea [27] = assay: Antifungal activity against Microsporum gypseum PMC 7331 after 72 hrs by CLSI broth microdilution method; conditions: PMC 7331, 72 h; in short: as §3
Nannizzia gypsea [28] = assay: Antifungal activity against Microsporum gypseum DSM 3824 after 72 hrs by CLSI broth microdilution method; conditions: DSM 3824, 72 h; in short: as §3
Candida albicans [29] = assay: Antifungal activity against Candida albicans ATCC 24433 after 48 hrs by CLSI broth microdilution method; conditions: ATCC 24433, 48 h; in short: as §1
Candida albicans [30] = assay: Antifungal activity against Candida albicans ATCC 3153 after 48 hrs by CLSI broth microdilution method; conditions: ATCC 3153, 48 h; in short: as §1
Candida albicans [31] = assay: Antifungal activity against Candida albicans ATCC 10231 after 48 hrs by CLSI broth microdilution method; conditions: ATCC 10231, 48 h; in short: as §1
Candida albicans [32] = assay: Antifungal activity against Candida albicans ATCC 76615 after 48 hrs by CLSI broth microdilution method; conditions: ATCC 76615, 48 h; in short: as §1
Candida albicans [33] = assay: Antifungal activity against Candida albicans ATCC 10261 after 48 hrs by CLSI broth microdilution method; conditions: ATCC 10261, 48 h; in short: as §1

Compound	MIC50 (Candida albicans [1]) [µg/mL]	MIC50 (Candida albicans [2]) [µg/mL]	MIC50 (Candida albicans [3]) [µg/mL]	MIC50 (Pichia kudriavzevii [4]) [µg/mL]	MIC50 (Pichia kudriavzevii [5]) [µg/mL]	MIC50 (Candida tropicalis [6]) [µg/mL]	MIC50 (Candida tropicalis [7]) [µg/mL]	MIC50 (Candida parapsilosis [8]) [µg/mL]	MIC50 (Candida parapsilosis [9]) [µg/mL]	MIC50 (Nakaseomyces glabratus [10]) [µg/mL]	MIC50 (Nakaseomyces glabratus [11]) [µg/mL]	MIC50 (Cryptococcus neoformans [12]) [µg/mL]	MIC50 (Cryptococcus neoformans [13]) [µg/mL]	MIC50 (Cryptococcus neoformans [14]) [µg/mL]	MIC50 (Cryptococcus neoformans [15]) [µg/mL]	MIC50 (Cryptococcus neoformans [16]) [µg/mL]	MIC50 (Cryptococcus neoformans [17]) [µg/mL]	MIC50 (Cryptococcus neoformans [18]) [µg/mL]	MIC50 (Cryptococcus neoformans [19]) [µg/mL]	MIC80 [20] [µg/mL]	other results
CCS(=O)(=O)N1CCN(c2ccc(NC(=O)OC(Cn3ccnc3)c3ccc(F)cc3)cc2)CC1 (stereo unspecified)	128 (≈ 255 µM)	128 (≈ 255 µM)	128 (≈ 255 µM)	128 (≈ 255 µM)	128 (≈ 255 µM)	128 (≈ 255 µM)	128 (≈ 255 µM)	128 (≈ 255 µM)	128 (≈ 255 µM)	128 (≈ 255 µM)	128 (≈ 255 µM)	32 (≈ 63.8 µM)	16 (≈ 31.9 µM)	32 (≈ 63.8 µM)	16 (≈ 31.9 µM)	8 (≈ 15.9 µM)	16 (≈ 31.9 µM)	16 (≈ 31.9 µM)	16 (≈ 31.9 µM)	128 (≈ 255 µM)	MIC80 [21]: 128 µg/mL (≈ 255 µM); MIC80 [22]: 128 µg/mL (≈ 255 µM); MIC80 [23]: 128 µg/mL (≈ 255 µM); MIC80 [24]: 128 µg/mL (≈ 255 µM); MIC80 [25]: 128 µg/mL (≈ 255 µM); MIC80 (Nannizzia gypsea [26]): 128 µg/mL (≈ 255 µM); MIC80 (Nannizzia gypsea [27]): 128 µg/mL (≈ 255 µM); MIC80 (Nannizzia gypsea [28]): 128 µg/mL (≈ 255 µM); MIC50 (Candida albicans [29]): 128 µg/mL (≈ 255 µM); MIC50 (Candida albicans [30]): 128 µg/mL (≈ 255 µM); MIC50 (Candida albicans [31]): 128 µg/mL (≈ 255 µM); MIC50 (Candida albicans [32]): 128 µg/mL (≈ 255 µM); MIC50 (Candida albicans [33]): 128 µg/mL (≈ 255 µM)
O=C(OC(Cn1ccnc1)c1ccc(Cl)cc1)N1CCN(c2ccc([N+](=O)[O-])cc2)CC1 (stereo unspecified)	2 (≈ 4.39 µM)	8 (≈ 17.5 µM)	16 (≈ 35.1 µM)	128 (≈ 281 µM)	16 (≈ 35.1 µM)	64 (≈ 140 µM)	128 (≈ 281 µM)	4 (≈ 8.77 µM)	8 (≈ 17.5 µM)	64 (≈ 140 µM)	64 (≈ 140 µM)	64 (≈ 140 µM)	8 (≈ 17.5 µM)	32 (≈ 70.2 µM)	8 (≈ 17.5 µM)	8 (≈ 17.5 µM)	16 (≈ 35.1 µM)	8 (≈ 17.5 µM)	8 (≈ 17.5 µM)	64 (≈ 140 µM)	MIC80 [21]: 32 µg/mL (≈ 70.2 µM); MIC80 [22]: 32 µg/mL (≈ 70.2 µM); MIC80 [23]: 32 µg/mL (≈ 70.2 µM); MIC80 [24]: 64 µg/mL (≈ 140 µM); MIC80 [25]: 32 µg/mL (≈ 70.2 µM); MIC80 (Nannizzia gypsea [26]): 32 µg/mL (≈ 70.2 µM); MIC80 (Nannizzia gypsea [27]): 16 µg/mL (≈ 35.1 µM); MIC80 (Nannizzia gypsea [28]): 64 µg/mL (≈ 140 µM); MIC50 (Candida albicans [29]): 32 µg/mL (≈ 70.2 µM); MIC50 (Candida albicans [30]): 16 µg/mL (≈ 35.1 µM); MIC50 (Candida albicans [31]): 16 µg/mL (≈ 35.1 µM); MIC50 (Candida albicans [32]): 128 µg/mL (≈ 281 µM); MIC50 (Candida albicans [33]): 8 µg/mL (≈ 17.5 µM)

Reference: ChEMBL document CHEMBL3286116, “Synthesis, biological evaluation and structure-activity correlation study of a series of imidazol-based compounds as Candida albicans inhibitors” (Eur J Med Chem, 2014)
